The text below walks through data of ChEMBL document CHEMBL1667748, “Synthesis and anti-inflammatory evaluation of some new acyl-hydrazones bearing 2-aryl-thiazole” (2011).

Calls of active or inactive are those of the source. No cut-off for these calls is given here.

For assay [1], the system named is Rattus norvegicus. The assay is described as follows: Antiinflammatory activity against Wistar-Bratislava albino rat assessed as leukocyte count at 3.2 mg/kg, ip (Rbv = 4952.7+/-436.9 number/mm'3). Format: functional. The note with it: route intraperitoneal.
Assay [2] concerns Rattus norvegicus. The assay is described as follows: Antiinflammatory activity against Wistar-Bratislava albino rat assessed as reduction serum nitrate/nitrite concentration at 3.2 mg/kg, ip. Format: functional, organism-based. Set-up: dose 3.2 mg/kg. In short, it runs like this:
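In rats given turpentine oil 0.6 mL/100 g i.m. plus i.p. treatment in 1% carboxymethyl cellulose suspension, serum nitrate was reduced to nitrite with VCl3 in acidic solution. Griess reagents (SULF, NEDD) were then added, and absorbance at 540 nm was read after about 30-45 min incubation.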

Assay [3] concerns Rattus norvegicus. The assay is described as follows: Antiinflammatory activity against Wistar-Bratislava albino rat assessed as lymphocyte count at 3.2 mg/kg, ip (Rbv = 37+/-2.2%). Conditions: route intraperitoneal. Format: functional.
Assay [4] has as its system Rattus norvegicus. The assay is described as follows: Antiinflammatory activity against Wistar-Bratislava albino rat assessed as monocyte count at 3.2 mg/kg, ip (Rbv = 7.6+/-0.45%). Format: functional. The note with it: route intraperitoneal.
The subject of assay [5] is Rattus norvegicus. The assay is described as follows: Antiinflammatory activity against Wistar-Bratislava albino rat assessed as neutrophil count at 3.2 mg/kg, ip (Rbv = 55.6+/-1.32%). Format: functional. The note with it: route intraperitoneal.
For assay [6], the species on record is Rattus norvegicus. Briefly: Induction of phagocytosis in Wistar-Bratislava albino rat PMNC using Escherichia coli suspension assessed as reduction in phagocytosis index after 30 mins. Format: functional.
Assay [7] is filed under the species Rattus norvegicus. Briefly: Induction of phagocytosis in Wistar-Bratislava albino rat PMNC using Escherichia coli suspension assessed as reduction in phagocytosis activity after 30 mins. Format: functional.

Consider `Cc1ccc(-c2nc(CC(=O)N/N=C/c3ccccc3OCc3csc(-c4ccc(Br)cc4)n3)cs2)cc1`, for which the Activity is listed as 9300 /mm3 in the assay on Rattus norvegicus [1], 29.14% in the assay with Rattus norvegicus [3], 2.86% in the assay with Rattus norvegicus [4] and 67.71% in the assay with Rattus norvegicus [5]. Moreover, the outcome in the assay on Rattus norvegicus [2] was inactive.

Turning to `O=C(COc1ccc2c(=O)cc(-c3ccccc3)oc2c1)N/N=C/c1cccc(OCc2csc(-c3ccc(Br)cc3)n2)c1`, the result in the assay filed under Rattus norvegicus [6], with Rattus norvegicus [2] and in the assay filed under Rattus norvegicus [7] was Active. The Activity was 8000 /mm3 in the assay with Rattus norvegicus [1], 39.86% in the assay with Rattus norvegicus [3], 3.28% in the assay on Rattus norvegicus [4] and 57.43% in the assay with Rattus norvegicus [5].

Turning to `Cc1ccc(-c2nc(CC(=O)N/N=C\c3ccc(OCc4csc(-c5ccc(Br)cc5)n4)cc3)cs2)cc1`, the Activity in the assay with Rattus norvegicus [1] is 7314.28 /mm3; in the assay with Rattus norvegicus [3] it was 28.57%; in the assay on Rattus norvegicus [4], 2.71%; with Rattus norvegicus [5], 68.28%.

Turning to `O=C(Cc1csc(-c2cccc(C(F)(F)F)c2)n1)N/N=C/c1ccccc1OCc1csc(-c2ccc(Br)cc2)n1`, the outcome in the assay filed under Rattus norvegicus [6] and in the assay listed under Rattus norvegicus [7] was Active. Besides, the Activity with Rattus norvegicus [1] was 7837.14 /mm3; with Rattus norvegicus [3], 24.71%; in the assay with Rattus norvegicus [4], 2.57%; with Rattus norvegicus [5], 68.85%.

Regarding `O=C(Cc1csc(-c2cccc(C(F)(F)F)c2)n1)N/N=C/c1cccc(OCc2csc(-c3ccc(Br)cc3)n2)c1`, the Activity is given as 6914.28 /mm3 in the assay with Rattus norvegicus [1], 23.43% in the assay with Rattus norvegicus [3], 2.86% in the assay with Rattus norvegicus [4] and 70.86% with Rattus norvegicus [5]. For the same compound, the outcome in the assay with Rattus norvegicus [2] and in the assay filed under Rattus norvegicus [7] was Active.

In the case of `Cc1ccc(-c2nc(CC(=O)N/N=C\c3ccc(OCC(=O)c4sc(-c5ccccc5)nc4C)cc3)cs2)cc1`, the outcome in the assay listed under Rattus norvegicus [6], in the assay on Rattus norvegicus [2] and in the assay listed under Rattus norvegicus [7] was Active. The Activity with Rattus norvegicus [1] was 8742.85 /mm3; with Rattus norvegicus [3], 32.14%; with Rattus norvegicus [4] it was 2.43%; in the assay with Rattus norvegicus [5] it was 66%.

As to `Cc1cnc(NC(=O)C2=C(O)c3ccccc3S(=O)(=O)N2C)s1` [MELOXICAM], the Activity is on record as 7660 /mm3 with Rattus norvegicus [1], 32.28% in the assay on Rattus norvegicus [3], 2% with Rattus norvegicus [4] and 66.57% with Rattus norvegicus [5].

As to `Cc1ccc(-c2nc(CC(=O)N/N=C/c3cccc(OCc4csc(-c5ccccc5)n4)c3)cs2)cc1`, the Activity in the assay with Rattus norvegicus [1] is on record as 8620 /mm3; in the assay with Rattus norvegicus [3] it was 19.71%; in the assay with Rattus norvegicus [4], 2.86%; in the assay with Rattus norvegicus [5], 73.29%. Besides, the outcome in the assay on Rattus norvegicus [2] was inactive.

`Cc1ccc(-c2nc(CC(=O)N/N=C\c3ccc(OCc4csc(-c5ccccc5)n4)cc3)cs2)cc1`: the Activity in the assay with Rattus norvegicus [1] is on record as 3271.43 /mm3; in the assay on Rattus norvegicus [3], 21.43%; in the assay on Rattus norvegicus [4], 1.86%; in the assay on Rattus norvegicus [5], 52.57%. Moreover, the result in the assay on Rattus norvegicus [2] was inactive.

For the compound `O=C(Cc1csc(-c2cccc(C(F)(F)F)c2)n1)N/N=C\c1ccc(OCc2csc(-c3ccccc3)n2)cc1`, the result in the assay listed under Rattus norvegicus [6] and in the assay listed under Rattus norvegicus [7] was Active. Also, the Activity was 5664.28 /mm3 in the assay with Rattus norvegicus [1], 20.71% with Rattus norvegicus [3], 2% in the assay on Rattus norvegicus [4] and 82.28% with Rattus norvegicus [5]. For the same compound, in the assay on Rattus norvegicus [2], the outcome was inactive.

As for `O=C(COc1ccc2c(=O)cc(-c3ccccc3)oc2c1)N/N=C\c1ccc(OCc2csc(-c3ccccc3)n2)cc1`, the outcome in the assay listed under Rattus norvegicus [6] and in the assay listed under Rattus norvegicus [7] was Active. The Activity in the assay with Rattus norvegicus [1] was 8228.57 /mm3; in the assay on Rattus norvegicus [3], 23.57%; in the assay on Rattus norvegicus [4], 3.71%; in the assay on Rattus norvegicus [5] it was 76%. The result in the assay on Rattus norvegicus [2] was inactive.

Turning to `O=C(COc1ccc2c(=O)cc(-c3ccccc3)oc2c1)N/N=C/c1cccc(OCc2csc(-c3ccccc3)n2)c1`, the Activity is 12100 /mm3 with Rattus norvegicus [1], 24% with Rattus norvegicus [3], 2.6% with Rattus norvegicus [4] and 71.71% with Rattus norvegicus [5]. Moreover, the result in the assay with Rattus norvegicus [2] was Active.

Regarding `Cc1nc(-c2ccccc2)sc1C(=O)COc1ccc(/C=N\NC(=O)Cc2csc(-c3cccc(C(F)(F)F)c3)n2)cc1`, the result in the assay listed under Rattus norvegicus [6] and in the assay on Rattus norvegicus [2] was Active. The Activity in the assay on Rattus norvegicus [1] is 10200 /mm3; in the assay with Rattus norvegicus [3], 18%; in the assay on Rattus norvegicus [4], 2%; in the assay on Rattus norvegicus [5] it was 78%.

Take `O=C(Cc1csc(-c2cccc(C(F)(F)F)c2)n1)N/N=C\c1ccc(OCc2csc(-c3ccc(Br)cc3)n2)cc1`: the Activity was 7402.85 /mm3 in the assay with Rattus norvegicus [1], 32% in the assay with Rattus norvegicus [3], 3.14% in the assay on Rattus norvegicus [4] and 63.14% in the assay on Rattus norvegicus [5]. Moreover, in the assay on Rattus norvegicus [2], the result was inactive.

In the case of `O=C(Cc1csc(-c2cccc(C(F)(F)F)c2)n1)N/N=C/c1cccc(OCc2csc(-c3ccccc3)n2)c1`, the result in the assay filed under Rattus norvegicus [6] and in the assay listed under Rattus norvegicus [7] was Active. Further, the Activity is recorded as 9540 /mm3 in the assay with Rattus norvegicus [1], 32.28% in the assay with Rattus norvegicus [3], 2.4% with Rattus norvegicus [4] and 61.71% in the assay with Rattus norvegicus [5].
